Results published in ChEMBL document CHEMBL1156156, “Conformationally-restricted amino acid analogues bearing a distal sulfonic acid show selective inhibition of system x(c)(-) over the vesicular glutamate transporter” (Bioorg Med Chem Lett, 2010).

Assays:
[1] = molecular target: T1, Cystine/glutamate transporter (Homo sapiens, UniProt Q9UPY5); assay: Inhibition of amino acid transport system xc-
T1 sequence (Q9UPY5 whole entry): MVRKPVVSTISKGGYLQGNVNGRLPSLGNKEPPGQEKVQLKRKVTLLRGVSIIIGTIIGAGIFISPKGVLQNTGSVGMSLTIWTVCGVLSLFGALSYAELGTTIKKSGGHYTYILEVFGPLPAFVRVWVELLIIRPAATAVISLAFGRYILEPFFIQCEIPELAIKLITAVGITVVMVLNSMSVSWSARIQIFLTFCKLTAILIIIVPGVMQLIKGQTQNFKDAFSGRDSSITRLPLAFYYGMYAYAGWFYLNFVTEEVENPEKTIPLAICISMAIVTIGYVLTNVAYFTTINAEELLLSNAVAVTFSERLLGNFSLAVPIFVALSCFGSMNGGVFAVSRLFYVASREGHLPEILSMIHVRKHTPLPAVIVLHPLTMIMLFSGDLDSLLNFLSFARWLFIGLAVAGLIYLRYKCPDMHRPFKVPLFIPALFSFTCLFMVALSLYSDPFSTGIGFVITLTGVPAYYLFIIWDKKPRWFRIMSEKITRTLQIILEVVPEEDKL
Procedure, shortened: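 Cells were given 100 μM ³H-L-glutamate plus 500 μM inhibitor, and uptake ran for 5 min. Wells were rinsed three times with 0°C HBHS, and cells were lysed in 0.4 M NaOH for 24 h. Acetic acid was added to a lysate aliquot, and radioactivity was counted against background.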

[2] = molecular target: T2, Cystine/glutamate transporter (Homo sapiens) (UniProt Q9UPY5); assay: Inhibition of amino acid transport system xc- in human SNB19 cells assessed as [3H]L-glutamate uptake at 500 uM after 24 hrs by liquid scintillation counting; type: cell-based; conditions: SNB-19
T2 sequence (whole entry): T1 sequence (Q9UPY5 whole entry)
Procedure, shortened: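 Uptake begun by adding ³H-L-glutamate (100 μM) with inhibitor (500 μM) to the wells and run for 5 min. Wells rinsed three times with 0°C HBHS, and cells lysed in 0.4 M NaOH for 24 h. A 200 μl aliquot was acidified with acetic acid and radioactivity counted against background.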

[3] = species on record: Rattus norvegicus; assay: Inhibition of VGLUT in rat brain synaptic vesicles assessed as [3H]L-glutamate uptake at 5 mM after 24 hrs by liquid scintillation counting; type: tissue-based
Procedure, shortened: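 Vesicular uptake used 250 μM L-glutamate as substrate, with inhibitor at 5 mM.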

[4] = Inhibition of VGLUT

For `N[C@@H](CCS(=O)(=O)O)C(=O)O`, the IC50 [1] was 35 µM.

`Cc1c(C(=O)O)sc(N)c1C(=O)O` showed a Drug uptake [2] of 57% and a Drug uptake [3] of 44%.

For `Cc1cc(C(N)C(=O)O)sc1C` (stereo unspecified), the Drug uptake [2] was 73% and the Drug uptake [3] was 57%.

`NC(C(=O)O)c1csc2ccccc12` (stereo unspecified) gave a Drug uptake [2] of 53% and a Drug uptake [3] of 31%.

With `NC(Cc1ccc(Br)cc1S(=O)(=O)O)C(=O)O` (stereo unspecified) the Drug uptake [2] was 83% and the Drug uptake [3] was 77%.

In the case of `N[C@H](C(=O)O)c1ccc(S(=O)(=O)O)cc1`, the Drug uptake [2] is reported as 55% and the Drug uptake [3] is reported as 105%.

For `N[C@@H](C(=O)O)c1ccc(S(=O)(=O)O)s1`, the Drug uptake [2] was 55% and the Drug uptake [3] was 104%.

With `CC(N)(Cc1ccc(S(=O)(=O)O)cc1)C(=O)O` (stereo unspecified) the Drug uptake [2] was 106% and the Drug uptake [3] was 98%.

Work on `Cc1cc(-c2ccc(/N=N/c3c(S(=O)(=O)O)cc4cc(S(=O)(=O)O)cc(N)c4c3O)c(C)c2)ccc1/N=N/c1c(S(=O)(=O)O)cc2cc(S(=O)(=O)O)cc(N)c2c1O` [TRYPAN BLUE] yielded an IC50 [4] of 0.05 µM.

Work on `N[C@@H](Cn1oc(=O)[nH]c1=O)C(=O)O` [QUISQUALATE] yielded an IC50 [1] of 5 µM.

In the case of `Cc1csc(C(=O)O)c1N`, the Drug uptake [2] is reported as 83% and the Drug uptake [3] is reported as 91%.

Molecule `N[C@H](Cc1ccc(S(=O)(=O)O)cc1)C(=O)O` has a Drug uptake [2] of 101% and a Drug uptake [3] of 102%.

Work on `N[C@H](C(=O)O)c1ccc(C(=O)O)cc1` yielded an IC50 [1] of 5 µM.

Work on `NC(C(=O)O)c1ccc(-c2cccs2)s1` (stereo unspecified) yielded a Drug uptake [2] of 69% and a Drug uptake [3] of 53%.

For `N[C@@H](C(=O)O)c1ccc(S(=O)(=O)O)cc1`, the Drug uptake [2] was 98% and the Drug uptake [3] was 108%.

`NC(C(=O)O)c1c[nH]cn1` (stereo unspecified) gave a Drug uptake [2] of 96% and a Drug uptake [3] of 95%.

`N[C@@H](Cc1ccc(S(=O)(=O)O)cc1)C(=O)O` gave a Drug uptake [2] of 90% and a Drug uptake [3] of 131%.

In the case of `N[C@@H](COS(=O)(=O)O)C(=O)O`, the IC50 [1] is reported as 26 µM.

`NC(C(=O)O)c1ccc(Br)s1` (stereo unspecified) gave a Drug uptake [2] of 83% and a Drug uptake [3] of 37%.

For `NC(C(=O)O)c1ccc(-c2ccc(C(=O)O)cc2)cc1` (stereo unspecified), the Drug uptake [2] was 27% and the Drug uptake [3] was 75%.

`Nc1c(/N=N/c2ccc(-c3ccc(/N=N/c4cc(S(=O)(=O)O)c5ccccc5c4N)cc3)cc2)cc(S(=O)(=O)O)c2ccccc12` gave a Drug uptake [3] of 31%.

In the case of `NC(C(=O)O)c1ccc(S(=O)(=O)O)s1` (stereo unspecified), the Drug uptake [2] is reported as 26% and the Drug uptake [3] is reported as 81%.

Molecule `N[C@H](C(=O)O)c1ccc(S(=O)(=O)O)s1` has a Drug uptake [2] of 32% and a Drug uptake [3] of 92%.

`N[C@@H](CS)C(=O)O` gave a Drug uptake [2] of 22%.
